From ChEMBL document CHEMBL1208775, “Synthesis and vasodilative activity of tanshinone IIA derivatives” (Bioorg Med Chem Lett, 2010)

Each molecule was assayed on Thoracic aorta (assay: Vasodilatory activity in Wistar rat endothelium-intact thoracic aorta assessed as inhibition of norepinephrine-induced contraction after 20 mins by organ-bath technique).
Type: functional, tissue-based
In short: (§1)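 Rat aortic rings in Krebs-Henseleit solution, equilibrated 2 h at 1.5 g basal tension with bath changes every 20 min. Endothelium taken as intact when acetylcholine (1 × 10^-5 mmol) relaxed norepinephrine-precontracted rings by more than 80%. Rings were precontracted with norepinephrine bitartrate (1 × 10^-6 mM) before compound addition. Response is expressed as percent of maximal control norepinephrine contraction. Mean ± SEM, paired t-test.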

Structure (SMILES) | IC50 [µM] | inhibition
Cc1c(C(c2cccc(Cl)c2)c2oc3c(c2C)C(=O)C(=O)c2c-3ccc3c2CCCC3(C)C)oc2c1C(=O)C(=O)c1c-2ccc2c1CCCC2(C)C | 260 | Dose-dependent effect
CC(CO)C1=C(O)C(=O)c2c(ccc3c2CCCC3(C)C)C1=O (stereo not given) | 480 | Dose-dependent effect
COc1cc(C(c2oc3c(c2C)C(=O)C(=O)c2c-3ccc3c2CCCC3(C)C)c2oc3c(c2C)C(=O)C(=O)c2c-3ccc3c2CCCC3(C)C)ccc1O | 130 | Dose-dependent effect

The molecules below were run on Thoracic aorta (assay: Vasodilatory activity in Wistar rat endothelium-intact thoracic aorta assessed as inhibition of norepinephrine-induced contraction at 100 uM after 20 mins by organ-bath technique).
Type: functional
In short: as §1

Structure (SMILES) | inhibition at 100 µM [%]
Cc1c(C(c2cccc([N+](=O)[O-])c2)c2oc3c(c2C)C(=O)C(=O)c2c-3ccc3c2CCCC3(C)C)oc2c1C(=O)C(=O)c1c-2ccc2c1CCCC2(C)C | 18.8
Cc1c(C(c2ccc(O)c(O)c2)c2oc3c(c2C)C(=O)C(=O)c2c-3ccc3c2CCCC3(C)C)oc2c1C(=O)C(=O)c1c-2ccc2c1CCCC2(C)C | -0.86
Cc1c(C(c2ccccc2Cl)c2oc3c(c2C)C(=O)C(=O)c2c-3ccc3c2CCCC3(C)C)oc2c1C(=O)C(=O)c1c-2ccc2c1CCCC2(C)C | -29.2
Cc1c(Br)oc2c1C(=O)C(=O)c1c-2ccc2c1CCCC2(C)C | 4.24
Cc1c(C(c2ccc(O)cc2)c2oc3c(c2C)C(=O)C(=O)c2c-3ccc3c2CCCC3(C)C)oc2c1C(=O)C(=O)c1c-2ccc2c1CCCC2(C)C | 15.2
Cc1c(C(c2cccc(Cl)c2)c2oc3c(c2C)C(=O)C(=O)c2c-3ccc3c2CCCC3(C)C)oc2c1C(=O)C(=O)c1c-2ccc2c1CCCC2(C)C | 56
CC(CO)C1=C(O)C(=O)c2c(ccc3c2CCCC3(C)C)C1=O (stereo not given) | 59.2
COc1cc(C(c2oc3c(c2C)C(=O)C(=O)c2c-3ccc3c2CCCC3(C)C)c2oc3c(c2C)C(=O)C(=O)c2c-3ccc3c2CCCC3(C)C)ccc1O | 42.8
Cc1c(C(c2ccc([N+](=O)[O-])cc2)c2oc3c(c2C)C(=O)C(=O)c2c-3ccc3c2CCCC3(C)C)oc2c1C(=O)C(=O)c1c-2ccc2c1CCCC2(C)C | 11.4
Cc1c(C(c2ccc(Cl)cc2)c2oc3c(c2C)C(=O)C(=O)c2c-3ccc3c2CCCC3(C)C)oc2c1C(=O)C(=O)c1c-2ccc2c1CCCC2(C)C | 1
Cc1c(C(c2ccc([S+](C)[O-])cc2)c2oc3c(c2C)C(=O)C(=O)c2c-3ccc3c2CCCC3(C)C)oc2c1C(=O)C(=O)c1c-2ccc2c1CCCC2(C)C (stereo not given) | 10.3
COc1ccc(C(c2oc3c(c2C)C(=O)C(=O)c2c-3ccc3c2CCCC3(C)C)c2oc3c(c2C)C(=O)C(=O)c2c-3ccc3c2CCCC3(C)C)cc1 | 11
Cc1coc2c1C(=O)C(=O)c1c-2ccc2c1CCCC2(C)C [TANSHINONE IIA] | 2.92
Cc1c(C(c2ccccc2)c2oc3c(c2C)C(=O)C(=O)c2c-3ccc3c2CCCC3(C)C)oc2c1C(=O)C(=O)c1c-2ccc2c1CCCC2(C)C | 2.95
